Laboratory results published in paper PMC6062249 (Toxicology Research, 2016).
Like-named read-outs stand apart in the source and are kept apart here.

Experiments:
human recombinant CYP1A1 = target: T1, human recombinant CYP1A1 (Homo sapiens, UniProt P04798); experiment: EROD activity of microsomes containing human recombinant CYP1A1; format: biochemical
T1 sequence (P04798 1-512): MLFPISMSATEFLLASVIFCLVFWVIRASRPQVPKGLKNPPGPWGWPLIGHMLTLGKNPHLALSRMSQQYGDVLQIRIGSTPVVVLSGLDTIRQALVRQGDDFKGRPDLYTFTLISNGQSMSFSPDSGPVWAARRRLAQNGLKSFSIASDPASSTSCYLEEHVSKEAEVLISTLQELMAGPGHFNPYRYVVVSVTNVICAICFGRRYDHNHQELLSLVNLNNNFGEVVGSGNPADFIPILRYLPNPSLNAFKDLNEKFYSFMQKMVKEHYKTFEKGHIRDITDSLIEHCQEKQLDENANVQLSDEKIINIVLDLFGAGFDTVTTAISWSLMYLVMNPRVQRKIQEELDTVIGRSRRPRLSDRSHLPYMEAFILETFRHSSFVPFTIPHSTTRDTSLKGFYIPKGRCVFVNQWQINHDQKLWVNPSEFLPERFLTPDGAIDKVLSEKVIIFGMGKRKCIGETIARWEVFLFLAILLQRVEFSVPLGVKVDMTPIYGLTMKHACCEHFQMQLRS
How it was run: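 Microsomes containing recombinant human CYP1A1 (2.5 nM) with NADPH-P450 reductase were pre-incubated 5 min with test compound (0.00064–20 μM) or DMSO (final <0.5%). 7-Ethoxyresorufin (0.5 μM) and NADPH (0.4 mM) were then added. Resorufin formation was followed kinetically at 535/590 nm, every 2 s, in triplicate. DMSO control was set as 100% and the no-NADPH reaction as 0%; IC50 was fitted by nonlinear regression.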

CYP1 = details: read-out: reported IC50 values, CYP1 inhibition; cited from earlier work
[1] = tested on: CYP1A1 mRNA in HaCaT cells; experiment: CYP1A1 gene expression by qRT-PCR in HaCaT cells, single exposure; format: cell-based, human; details: 6 h; for reduction of CYP1A1 mRNA levels compared to DMSO control: dose-dependent, 0.1-10 μM
How it was run: (§1)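 Confluent HaCaT cells (seeded 1 × 10^4/well, grown 3 d) were exposed in fresh DMEM to 0.1, 1.0 or 10 μM test compound or DMSO for 6 h. One-step SYBR Green RT-PCR used cell lysate directly with 200 nM primers. Cycling was 48 °C 30 min, 95 °C 10 min, then 40 × (95 °C 15 s, 60 °C 1 min), with melt curve. Expression is 2^–ΔΔCt normalized to B2M; three experiments in duplicate. Calls required p < 0.05 (two-way ANOVA, Bonferroni) and >2-fold versus DMSO; strong inducer was ≥20-fold.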

[2] = tested on: TCDD induced CYP1A1 mRNA in HaCaT cells; experiment: TCDD-induced CYP1A1 mRNA in HaCaT cells, co-exposure with oxy-PAH; format: cell-based, human; details: TCDD 5 nM + 1 μM oxy-PAH, 6 h
How it was run: (§2)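 Confluent HaCaT cells were exposed for 6 h to TCDD (5 nM) alone or with 0.1, 1.0 or 10 μM test compound. CYP1A1 and CYP1B1 mRNA were measured by one-step SYBR Green RT-PCR on cell lysate with 200 nM primers. Quantification used 2^–ΔΔCt with B2M as reference; three experiments in duplicate. Levels are % of TCDD-alone mRNA (100%). Strong inhibitor meant p < 0.05 at ≤1 μM; inhibitor meant p < 0.05 at 10 μM (two-way ANOVA, Bonferroni).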

[3] = tested on: CYP1-dependent EROD activity in HaCaT cells; experiment: Cellular CYP1-dependent EROD activity in HaCaT cells, single exposure; format: cell-based, human; details: HaCaT cells, 0.1, 1.0 or 10 μM, 3-48 h
How it was run: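 Confluent HaCaT cells were exposed to 0.1, 1.0 or 10 μM test compound, B[a]P or DMSO for 3, 6, 24 and 48 h. Medium was removed and cells rinsed with PBS, then incubated 20 min at 37 °C with 2 μM 7-ethoxyresorufin in 50 mM sodium phosphate, pH 8.0. The reaction was stopped with cold fluorescamine (0.15 mg/mL in acetonitrile). Resorufin was read at 535/590 nm in triplicate and normalized to protein (fluorescamine, 390/485 nm).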

[4] = tested on: CYP1B1 mRNA in HaCaT cells; experiment: CYP1B1 gene expression by qRT-PCR in HaCaT cells, single exposure; format: cell-based, human; details: 6 h; for reduction of CYP1B1 mRNA levels compared to DMSO control: dose-dependent, 0.1-10 μM
How it was run: as §1

[5] = tested on: TCDD induced CYP1B1 mRNA in HaCaT cells; experiment: TCDD-induced CYP1B1 mRNA in HaCaT cells, co-exposure with oxy-PAH; format: cell-based, human; details: TCDD 5 nM + 1 μM oxy-PAH, 6 h
How it was run: as §2

[6] = tested on: TCDD induced CYP1-dependent EROD activity in HaCaT cells; experiment: TCDD-induced cellular EROD activity in HaCaT cells, co-exposure with oxy-PAH; format: cell-based, human; details: TCDD 5 nM + 0.1-10 μM oxy-PAH, 6, 12, 24 h
How it was run: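 Confluent HaCaT cells were co-exposed to TCDD (5 nM) alone or with 0.1, 1.0 or 10 μM test compound for 6, 12 and 24 h. After a PBS rinse, cells were incubated 20 min at 37 °C with 2 μM 7-ethoxyresorufin in 50 mM sodium phosphate, pH 8.0, and stopped with cold fluorescamine. Resorufin (535/590 nm) was read in triplicate and normalized to fluorescamine protein signal. Activity is % of TCDD alone.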

HaCaT cells = experiment: Alamar Blue cell viability assay; format: cell-based, human; details: 10 μM, alone or with TCDD 5 nM, 24 h
How it was run: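 HaCaT keratinocytes were grown in DMEM with 10% FBS at 37 °C, 5% CO2, seeded at 1 × 10^4 cells/well and cultured 3 d to high confluency. Cells were exposed in fresh DMEM to test compound alone or with TCDD (5 nM), with 0.1–0.18% DMSO as solvent control. Afterwards, 10% AlamarBlue in DMEM was added for 1 h at 37 °C and fluorescence read at 560/590 nm. Viability is given as % of DMSO control, from three separate experiments.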

[7] = tested on: TCDD induced CYP1 mRNA (CYP1A1 and 1B1) in HaCaT cells; experiment: TCDD-induced CYP1 mRNA; format: cell-based, human; details: TCDD 5 nM + 0.1-10 μM oxy-PAH, 6 h
How it was run: as §2

[8] = IC50, inhibition of CYP1A1-mediated EROD activity, human recombinant CYP1A1 2.5 nM, 7-ethoxyresorufin 0.5 μM, NADPH 0.4 mM, 5 min pre-incubation

`O=C1c2ccccc2-c2ccccc21` [9-FLO, 9-fluorenone] gave an IC50 (human recombinant CYP1A1; [8]) of 3000 nM.

For `O=c1cc(-c2ccccc2)oc2c1ccc1ccccc12` [αNF, α-Naphthoflavone], the IC50 (CYP1) is listed as less than 100 nM.

In the case of `O=C1c2cccc3ccc4ccc5cccc1c5c4c23` [6H-BPO, 6H-benzo[cd]pyren-6-one], the “reduction of CYP1A1 mRNA levels compared to DMSO control” value (“reduction of CYP1A1 mRNA levels” below) [1] is reported as “up to 15 fold”, the “reduction of TCDD-induced CYP1A1 mRNA levels” value [2] is reported as “around 50%” and the “induction of cellular EROD activity (in words)” value (“induction” for short) [3] is reported as “significantly increased levels of enzyme activity compared to the DMSO control but lower than B[a]P”. The “reduction of CYP1B1 mRNA levels compared to DMSO control” value (“reduction of CYP1B1 mRNA levels” below) [4] was “up to 15 fold”, the “reduction of TCDD-induced CYP1B1 mRNA levels” value [5] was “around 50%” and the “inhibition of TCDD-mediated EROD activity (in words)” value (“inhibition” for short) [6] was “significant inhibition”. For the same compound, the “cytotoxicity (Alamar Blue viability, in words)” value (HaCaT cells) was “not associated with increased cytotoxicity”.

In the case of `O=C1C=Cc2cccc3cccc1c23` [1H-PHO, 1H-phenalen-1-one], the IC50 (human recombinant CYP1A1; [8]) is reported as greater than 10000 nM.

In the case of `O=C1c2ccccc2C(=O)c2ccccc21` [9,10-AQ, anthracene-9,10-quinone], the “reduction of CYP1A1 mRNA levels” value [1] is reported as “up to 15 fold”, the “reduction of CYP1B1 mRNA levels” value [4] is reported as “up to 15 fold” and the “inhibition” value [6] is reported as “significant inhibition”. The IC50 (human recombinant CYP1A1; [8]) was greater than 10000 nM.

`O=C1C(=O)c2cccc3cccc1c23` [1,2-ACNQ, acenaphthylene-1,2-quinone] showed an IC50 (human recombinant CYP1A1; [8]) greater than 10000 nM.

Work on `O=C1c2ccccc2-c2cccc3cccc1c23` [7H-BAO, 7H-benz[de]anthracene-7-one] yielded an IC50 (human recombinant CYP1A1; [8]) of 770 nM.

In the case of `Clc1cc2c(cc1Cl)Oc1cc(Cl)c(Cl)cc1O2` [TCDD, 2,3,7,8-Tetrachlorodibenzo-p-dioxin, reference compound], the “increase of CYP1A1 mRNA levels compared to DMSO control” value (from here on “increase of CYP1A1 mRNA levels”) ([1]; TCDD alone 5 nM) is reported as 138 fold and the “increase of CYP1B1 mRNA levels compared to DMSO control” value (“increase of CYP1B1 mRNA levels” for short) ([4]; TCDD alone 5 nM) is reported as 36 fold.

In the case of `c1ccc2cc3c(ccc4ccccc43)cc2c1` [benz[a]anthracene], the IC50 (CYP1) is given as less than 100 nM.

For `O=C1CCc2ccccc21` [1-INO, 1-Indanone], the IC50 (human recombinant CYP1A1; [8]) was greater than 10000 nM.

For `O=c1c2cccc3ccc4cccc1c4c32` [4H-CPO, 4H-Cyclopenta[def]phenanthrene-4-one], the “reduction of CYP1A1 mRNA levels” value [1] was “up to 15 fold”, the “induction” value [3] was “significantly increased levels of enzyme activity compared to the DMSO control but lower than B[a]P” and the “reduction of CYP1B1 mRNA levels” value [4] was “up to 15 fold”. For the same compound, the IC50 (human recombinant CYP1A1; [8]) was 320 nM.

With `O=C1C=CC(=O)c2c1ccc1c2ccc2ccccc21` [1,4-CHRQ, chrysene-1,4-quinone] the “increase of CYP1A1 mRNA levels” value ([1]; 0.1-10 μM oxy-PAH) was “up to 60 fold”, the “induction” value [3] was “did not induce EROD activity” and the “increase of CYP1B1 mRNA levels” value ([4]; 0.1-10 μM oxy-PAH) was no more than 40 fold. The “effect on TCDD-induced CYP1A1 and 1B1 expression levels (in words)” value (“effect” for short) [7] was “no effect at all” and the IC50 (human recombinant CYP1A1; [8]) was 6200 nM.

With `O=C1c2ccccc2C(=O)c2cc3ccccc3cc21` [5,12-NQ, naphthacene-5,12-quinone] the “increase of CYP1A1 mRNA levels” value ([1]; 0.1-10 μM oxy-PAH) was “up to 60 fold”, the “increase of CYP1B1 mRNA levels” value ([4]; 0.1-10 μM oxy-PAH) was no more than 40 fold and the “inhibition” value [6] was “significant inhibition”. For the same compound, the “effect” value [7] was “no effect at all”.

In the case of `O=C1c2ccccc2C(=O)c2c1ccc1ccccc21` [7,12-BAQ, benz[a]anthracene-7,12-quinone], the “increase of CYP1A1 mRNA levels” value ([1]; 0.1-10 μM oxy-PAH) is reported as “up to 60 fold”, the “increase of CYP1B1 mRNA levels” value ([4]; 0.1-10 μM oxy-PAH) is reported as no more than 40 fold and the “inhibition” value [6] is reported as “most potent inhibitors”. For the same compound, the “effect” value [7] was “no effect at all” and the IC50 (human recombinant CYP1A1; [8]) was 37 nM.

For `Cc1ccc2c(c1)C(=O)c1ccccc1C2=O` [2-MAQ, 2-methylanthracene-9,10-quinone], the “induction” value [3] was “significantly increased levels of enzyme activity compared to the DMSO control but lower than B[a]P”.

For `O=C1c2ccccc2-c2ccc3ccccc3c21` [BFLO, benzo[a]fluorenone], the “increase of CYP1A1 mRNA levels” value ([1]; 0.1-10 μM oxy-PAH) was “up to 60 fold”, the “reduction of TCDD-induced CYP1A1 mRNA levels” value [2] was “around 50%” and the “increase of CYP1B1 mRNA levels” value ([4]; 0.1-10 μM oxy-PAH) was no more than 40 fold. The “reduction of TCDD-induced CYP1B1 mRNA levels” value [5] was “around 50%”, the “inhibition” value [6] was “most potent inhibitors” and the IC50 (human recombinant CYP1A1; read-out: IC50, inhibition of CYP1A1-mediated EROD activity, human recombinant CYP1A1 2.5 nM, 7-ethoxyresorufin 0.5 μM, NADPH 0.4 mM, 5 min pre-incubation) was 61 nM.

With `O=C1C(=O)c2ccccc2-c2ccccc21` [9,10-PQ, phenanthrene-9,10-quinone] the “cytotoxicity (Alamar Blue viability, in words)” value (HaCaT cells) was “increased cytotoxicity”.

With `Cc1cc2c(cc1C)C(=O)c1ccccc1C2=O` [2,3-DMAQ, 2,3-dimethylanthracene-9,10-quinone] the “reduction of TCDD-induced CYP1A1 mRNA levels” value [2] was “around 50%”, the “induction” value [3] was “significantly increased levels of enzyme activity compared to the DMSO control but lower than B[a]P” and the “reduction of TCDD-induced CYP1B1 mRNA levels” value [5] was “around 50%”. For the same compound, the “inhibition” value [6] was “significant inhibition” and the IC50 (human recombinant CYP1A1; [8]) was 2100 nM.

In the case of `c1ccc2c(c1)ccc1nc3ccc4ccccc4c3cc12` [dibenz[a,j]acridine], the IC50 (CYP1) is given as less than 100 nM.

In the case of `c1cc2ccc3cccc4ccc(c1)c2c34` [pyrene], the IC50 (CYP1) is given as less than 100 nM.
